The target in series [1] is Insulin-like growth factor 2 receptor ([…], cation-independent mannose-6-phosphate receptor, CI-MPR; hIGF-IIR) (Homo sapiens, UniProt P11717). Nature of the series: Binding affinity to CI-M6PR. In short, it runs like this: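 Competitive displacement ELISA: biotinylated CI-M6PR bound to pentamannose 6-phosphate adsorbed on microtiter wells, challenged with increasing analog concentrations. Remaining bound receptor detected with streptavidin/peroxidase and o-phenylenediamine substrate by optical density. IC50 taken from dose-inhibition curves. Mean of triplicates from one experiment, confirmed in two further experiments.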
Chain of UniProt P11717 (P11717 whole entry, looked up): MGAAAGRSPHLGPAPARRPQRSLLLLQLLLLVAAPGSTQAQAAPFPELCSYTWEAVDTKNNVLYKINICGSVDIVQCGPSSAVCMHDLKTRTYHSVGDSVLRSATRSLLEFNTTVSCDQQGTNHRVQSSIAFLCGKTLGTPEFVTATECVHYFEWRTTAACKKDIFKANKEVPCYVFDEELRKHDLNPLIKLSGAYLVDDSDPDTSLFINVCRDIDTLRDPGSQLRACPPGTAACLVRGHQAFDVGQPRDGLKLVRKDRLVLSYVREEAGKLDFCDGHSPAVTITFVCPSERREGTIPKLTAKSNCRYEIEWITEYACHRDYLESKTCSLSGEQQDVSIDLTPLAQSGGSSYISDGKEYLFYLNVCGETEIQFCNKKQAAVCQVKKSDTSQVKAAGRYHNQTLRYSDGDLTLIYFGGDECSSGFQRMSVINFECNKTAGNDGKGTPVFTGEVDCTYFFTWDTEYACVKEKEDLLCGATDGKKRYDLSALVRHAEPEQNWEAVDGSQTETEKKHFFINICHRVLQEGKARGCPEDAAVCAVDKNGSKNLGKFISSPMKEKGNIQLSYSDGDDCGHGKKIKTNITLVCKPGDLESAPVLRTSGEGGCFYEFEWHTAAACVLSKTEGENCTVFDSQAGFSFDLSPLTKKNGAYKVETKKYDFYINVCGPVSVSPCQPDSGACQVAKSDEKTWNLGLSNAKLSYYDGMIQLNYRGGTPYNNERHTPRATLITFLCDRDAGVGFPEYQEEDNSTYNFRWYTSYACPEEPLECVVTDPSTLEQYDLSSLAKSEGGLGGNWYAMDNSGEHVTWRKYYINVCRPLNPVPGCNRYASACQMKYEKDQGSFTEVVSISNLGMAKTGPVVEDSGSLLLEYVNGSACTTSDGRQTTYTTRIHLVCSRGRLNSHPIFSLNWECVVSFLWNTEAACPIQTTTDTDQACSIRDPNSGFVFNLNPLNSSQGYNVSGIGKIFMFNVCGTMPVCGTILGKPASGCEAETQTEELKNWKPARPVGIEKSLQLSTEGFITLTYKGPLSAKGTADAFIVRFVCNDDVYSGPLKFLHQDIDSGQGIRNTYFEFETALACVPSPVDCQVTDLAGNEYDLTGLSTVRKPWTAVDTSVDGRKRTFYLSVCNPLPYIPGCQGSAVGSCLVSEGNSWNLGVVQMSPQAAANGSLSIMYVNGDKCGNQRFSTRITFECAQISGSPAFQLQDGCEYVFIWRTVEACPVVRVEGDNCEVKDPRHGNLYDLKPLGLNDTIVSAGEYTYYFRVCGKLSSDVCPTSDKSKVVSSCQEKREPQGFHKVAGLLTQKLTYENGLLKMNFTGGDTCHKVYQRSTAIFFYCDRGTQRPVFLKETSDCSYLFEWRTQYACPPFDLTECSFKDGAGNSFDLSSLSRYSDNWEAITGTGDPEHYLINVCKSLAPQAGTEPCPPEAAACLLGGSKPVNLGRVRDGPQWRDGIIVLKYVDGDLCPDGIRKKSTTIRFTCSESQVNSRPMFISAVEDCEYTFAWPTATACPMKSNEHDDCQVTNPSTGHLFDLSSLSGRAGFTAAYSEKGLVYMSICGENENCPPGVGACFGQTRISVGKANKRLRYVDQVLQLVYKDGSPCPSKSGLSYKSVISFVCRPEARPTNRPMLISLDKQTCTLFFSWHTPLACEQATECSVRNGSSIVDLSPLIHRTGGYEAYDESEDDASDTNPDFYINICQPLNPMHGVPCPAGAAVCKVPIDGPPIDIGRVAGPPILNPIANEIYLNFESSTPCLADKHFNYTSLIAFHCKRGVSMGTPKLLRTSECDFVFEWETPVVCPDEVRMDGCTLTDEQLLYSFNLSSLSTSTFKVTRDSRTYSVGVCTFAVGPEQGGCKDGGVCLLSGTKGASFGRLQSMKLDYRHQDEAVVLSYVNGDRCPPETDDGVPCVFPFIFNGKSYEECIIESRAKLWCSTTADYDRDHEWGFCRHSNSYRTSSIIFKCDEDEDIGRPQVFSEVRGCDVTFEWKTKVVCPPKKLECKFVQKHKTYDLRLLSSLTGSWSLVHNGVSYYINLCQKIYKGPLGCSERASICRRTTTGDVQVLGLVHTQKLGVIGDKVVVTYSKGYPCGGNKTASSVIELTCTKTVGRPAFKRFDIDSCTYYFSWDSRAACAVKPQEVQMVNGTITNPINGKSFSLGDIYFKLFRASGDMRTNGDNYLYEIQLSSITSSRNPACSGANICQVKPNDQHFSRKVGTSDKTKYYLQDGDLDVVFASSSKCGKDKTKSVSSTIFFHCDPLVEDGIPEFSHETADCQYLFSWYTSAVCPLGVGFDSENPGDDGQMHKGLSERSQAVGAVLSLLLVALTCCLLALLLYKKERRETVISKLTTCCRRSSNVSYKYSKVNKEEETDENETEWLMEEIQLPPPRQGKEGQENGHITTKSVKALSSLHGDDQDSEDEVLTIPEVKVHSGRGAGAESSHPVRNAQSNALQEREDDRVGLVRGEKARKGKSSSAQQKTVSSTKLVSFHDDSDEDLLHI

Series [2] can be described thus: Cytotoxicity against human fibroblast up to 100 uM after 4 days by MTT assay. In kind it is cell-based. To be noted: 96 h. The gist of the method: (§1)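 Human fibroblasts, MCF7 and MDA-MB-231 cells exposed in culture medium for 4 days to increasing concentrations up to 100 µM, with untreated controls. Proliferation read by MTT assay. Triplicates from one experiment, confirmed in two further experiments.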

The test system of a further series is Serum. The series can be described thus: Stability in human serum after 2 days. In kind it is ADME, cell-free. To be noted: 48 h. The gist of the method:
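Analogs incubated 2 days at 37 °C with 75% human serum or without serum. Residual capacity to inhibit biotinylated CI-M6PR binding to plate-adsorbed pentamannose 6-phosphate was then assayed. Result expressed relative to day-0 controls with or without serum, set as 100%. Mean ± standard deviations of triplicates, confirmed in two further experiments.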

In the next series the test system is MCF7. Nature of the series: Cytotoxicity against human MCF7 cells up to 100 uM by MTT assay. In kind it is cell-based. In short, it runs like this:
as §1

The test system of a further series is MDA-MB-231. The series can be described thus: Cytotoxicity against human MDA-MB-231 cells up to 100 uM by MTT assay. In kind it is cell-based. In short, it runs like this: as §1

Structures are written as SMILES.

`O=P(O)(O)OC[C@H]1OC(O)[C@@H](O)[C@@H](O)[C@@H]1O` (stereo partly specified): the IC50 in series [1] was determined as 23 µM.
As to `CO[C@H]1O[C@H](CCS(=O)(=O)[O-])[C@@H](O)[C@H](O)[C@@H]1O.[Na+]`, the Activity result (in series [2]; in the series with MCF7; in the series on MDA-MB-231) was “Not Active” throughout. Moreover, the Stability entry with Serum is “Stable”. The same compound displayed an IC50 in series [1] of 150 µM.
Turning to `CO[C@H]1O[C@H](/C=C/P(=O)([O-])[O-])[C@@H](O)[C@H](O)[C@@H]1O.[Na+].[Na+]`, the Activity result (in series [2]; in the series with MCF7; in the series on MDA-MB-231) was “Not Active” each time. The Stability result in the series with Serum is “Stable”. In series [1], this compound displayed an IC50 of 22 µM.
For `CO[C@H]1O[C@H](/C=C/S(=O)(=O)[O-])[C@@H](O)[C@H](O)[C@@H]1O.[Na+]`, the Activity result (in series [2]; in the series on MCF7; in the series with MDA-MB-231) was “Not Active” in each case. Besides, in the series on Serum, the Stability result is recorded as “Stable”. This compound also returned an IC50 in series [1] of 71 µM.

By IC50 is commonly meant the concentration at which inhibition is half-maximal.

For the origin of these results see ChEMBL document CHEMBL1152259, “Synthesis of new sulfonate and phosphonate derivatives for cation-independent mannose 6-phosphate receptor targeting” (Bioorg Med Chem Lett, 2008).
